Activity and LOAEL data for one molecule are collected here from ChEMBL document CHEMBL3872233, “Topical Treatment of Leishmania tropica Infection Using (-)-α-Bisabolol Ointment in a Hamster Model: Effectiveness and Safety Assessment” (J Nat Prod, 2016).

By LOAEL is commonly meant the lowest tested level that showed an adverse finding.

Molecules are shown by their SMILES. Active and inactive are the calls of the source. The rule behind the calls is not given here.

The test system of series [1] is Syrian golden hamster. Put plainly: Toxicity in Syrian hamster infected with Leishmania tropica MHOM/MA/1988/LEM1314 promastigotes assessed as pain at 200 mg/kg administered through oral gavage for 3 weeks starting at week 7 post infection measured during compound dosing or measured 1 week post last dose. The series is classed as organism-based, Mesocricetus auratus. Particulars: in vivo, 168 h. The essentials: (§1)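 Infected hamsters (footpad, 3 × 10^7 promastigotes) were gavaged daily for 21 days from week 7 post-infection at 200 mg/kg in olive oil, n=10.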

Series [2] has as its system Syrian golden hamster. Put plainly: Toxicity in Syrian hamster infected with Leishmania tropica MHOM/MA/1988/LEM1314 promastigotes assessed as change in body weight at 200 mg/kg administered through oral gavage for 3 weeks starting at week 7 post infection measured during compound dosing or measured 1 week post last dose. It is filed as organism-based, Mesocricetus auratus. Particulars: in vivo, 168 h. The essentials: (§2)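 Infected hamsters were treated daily for 21 days from week 7 post-infection (ointment 1–5%, 200 mg/kg gavage, or intralesional meglumine antimoniate 2 mg SbV/kg). Clinical signs and body weight were monitored during treatment and a 7-day follow-up. After sacrifice, liver and spleen were weighed and serum ALP, ALT, creatinine, urea and AST were measured with kits, compared with untreated infected animals.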

In series [3] the test system is Syrian golden hamster. The experiment in a line: Toxicity in Syrian hamster assessed as spleen weight at 5 % administered tropically on footpad for 28 days (reference value: 179.4 +/- 19.8 mg). The series is classed as organism-based, Mesocricetus auratus. Particulars: in vivo, topical_or_ocular, 672 h.
The subject of series [4] is Leishmania tropica. The experiment in a line: Antileishmanial activity against Leishmania tropica MHOM/MA/1988/LEM1314 promastigotes infected in Syrian hamster assessed as reduction in parasite load in foodpad skin at 2.5 % administered once daily tropically on footpad for 3 weeks starting at week 7 post infection measured 1 week post last dose by qPCR analysis relative to control. It is filed as functional. On the set-up: scale not given: the % may be the effect or the level left. The procedure, abridged: (§3)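 Hamsters were infected in the footpad and treated daily for 21 days from week 7 post-infection, n = 10/group, and sacrificed 1 week after the last dose. Footpad skin, liver and spleen DNA was assayed by L. tropica-specific TaqMan qPCR (chromosome 29 target), in triplicate with 50 ng DNA per 25 μL reaction. Load was interpolated from Ct on a calibration curve of promastigote DNA, relative to base-ointment controls.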

In series [5] the test system is Leishmania tropica. Put plainly: Antileishmanial activity against Leishmania tropica MHOM/MA/1988/LEM1314 promastigotes infected in Syrian hamster assessed as reduction in parasite load in spleen at 2.5 % administered once daily tropically on footpad for 3 weeks starting at week 7 post infection measured 1 week post last dose by qPCR analysis relative to control. It is filed as functional. The procedure, abridged:
as §3
For orientation: Quantitative PCR measures a nucleic acid by following its amplification.

Series [6] deals with Syrian golden hamster. The experiment in a line: Toxicity in Syrian hamster infected with Leishmania tropica MHOM/MA/1988/LEM1314 promastigotes assessed as mean serum ALT levels at 200 mg/kg administered through oral gavage for 3 weeks starting at week 7 post infection measured 1 week post last dose (reference value: 81.6 +/- 4.9 U/L). Particulars: in vivo, 168 h. It is filed as organism-based, Mesocricetus auratus.

Series [7] deals with Syrian golden hamster. Put plainly: Toxicity in Syrian hamster infected with Leishmania tropica MHOM/MA/1988/LEM1314 promastigotes assessed as urea levels at 5 % administered tropically on footpad for 3 weeks starting at week 7 post infection measured 1 week post last dose (reference value: 32.5 +/- 0.8 mg/dl). The note with it: in vivo, topical_or_ocular, 168 h. The series is classed as organism-based, Mesocricetus auratus.

In series [8] the test system is Syrian golden hamster. The experiment in a line: Toxicity in Syrian hamster assessed as urea levels at 500 mg/kg administered through oral gavage for 28 days (reference value: 33.2 +/- 2.8 mg/dl). It is filed as organism-based, Mesocricetus auratus. Particulars: in vivo, 672 h.
The test system of series [9] is Syrian golden hamster. The experiment in a line: Toxicity in Syrian hamster assessed as spleen weight at 500 mg/kg administered through oral gavage for 28 days (reference value: 179.4 +/- 19.8 mg). The series is classed as organism-based, Mesocricetus auratus. The note with it: in vivo, 672 h.
Series [10] deals with Syrian golden hamster. Put plainly: Toxicity in Syrian hamster infected with Leishmania tropica MHOM/MA/1988/LEM1314 promastigotes assessed as spleen weight at 5 % administered tropically on footpad for 3 weeks starting at week 7 post infection measured 1 week post last dose (reference value: 178.8 +/- 1.2 mg). The series is classed as organism-based, Mesocricetus auratus. The note with it: in vivo, topical_or_ocular, 168 h.

In series [11] the test system is Syrian golden hamster. The experiment in a line: Toxicity in Syrian hamster assessed as urea levels at 5 % administered tropically on footpad for 28 days (reference value: 33.2 +/- 2.8 mg/dl). The series is classed as organism-based, Mesocricetus auratus. The note with it: in vivo, topical_or_ocular, 672 h.
A short description of series [12]: Toxicity in po dosed dog. The series is classed as organism-based, Canis lupus familiaris. Particulars: in vivo.
Series [13] has as its system Leishmania tropica. Put plainly: Antileishmanial activity against Leishmania tropica MHOM/MA/1988/LEM1314 promastigotes infected in Syrian hamster assessed as reduction in amastigote levels in foodpad skin macerate at […] administered once daily through oral gavage for 3 weeks starting at week 7 post infection measured 1 week post last dose by Giemsa staining-based method. It is filed as functional.

The test system of series [14] is Syrian golden hamster. The experiment in a line: Toxicity in Syrian hamster infected with Leishmania tropica MHOM/MA/1988/LEM1314 promastigotes assessed as mean serum creatinine levels at 2.5 % administered tropically on footpad for 3 weeks starting at week 7 post infection measured 1 week post last dose (reference value: 0.19 mg/dl). The series is classed as organism-based, Mesocricetus auratus. The note with it: in vivo, topical_or_ocular, 168 h.

Series [15] has as its system Syrian golden hamster. The experiment in a line: Toxicity in Syrian hamster infected with Leishmania tropica MHOM/MA/1988/LEM1314 promastigotes assessed as liver weight at 1 % administered tropically on footpad for 3 weeks starting at week 7 post infection measured 1 week post last dose (reference value: 3.3 +/- 0.2 g). The series is classed as organism-based, Mesocricetus auratus. The note with it: in vivo, topical_or_ocular, 168 h. The essentials: as §2

For series [16], the system named is Syrian golden hamster. Put plainly: Toxicity in Syrian hamster assessed as diarrhea at 500 mg/kg, po or 5 % administered tropically on footpad for 28 days. It is filed as organism-based, Mesocricetus auratus. Particulars: in vivo, 672 h.
Series [17] deals with Syrian golden hamster. Put plainly: Toxicity in Syrian hamster infected with Leishmania tropica MHOM/MA/1988/LEM1314 promastigotes assessed as stress at 200 mg/kg administered through oral gavage for 3 weeks starting at week 7 post infection measured during compound dosing or measured 1 week post last dose. Particulars: in vivo, 168 h. It is filed as organism-based, Mesocricetus auratus. The essentials: as §1

Series [18] has as its system Syrian golden hamster. The experiment in a line: Toxicity in Syrian hamster assessed as mean serum ALP levels at 500 mg/kg administered through oral gavage for 28 days (reference value: 14.4 +/- 2 U/L). The series is classed as organism-based, Mesocricetus auratus. The note with it: in vivo, 672 h.
Series [19] deals with Syrian golden hamster. Put plainly: Toxicity in Syrian hamster infected with Leishmania tropica MHOM/MA/1988/LEM1314 promastigotes assessed as mean serum ALP levels at 200 mg/kg administered through oral gavage for 3 weeks starting at week 7 post infection measured 1 week post last dose (reference value: 14.4 +/- 0.9 U/L). The series is classed as organism-based, Mesocricetus auratus. The note with it: in vivo, 168 h.

For series [20], the system named is Syrian golden hamster. The experiment in a line: Toxicity in Syrian hamster infected with Leishmania tropica MHOM/MA/1988/LEM1314 promastigotes assessed as footpad edema at 200 mg/kg administered through oral gavage for 3 weeks starting at week 7 post infection measured during compound dosing or measured 1 week post last dose. It is filed as organism-based, Mesocricetus auratus. The note with it: in vivo, 168 h. The essentials:
as §2

For series [21], the system named is Syrian golden hamster. Put plainly: Toxicity in Syrian hamster assessed as redness at 500 mg/kg, po or 5 % administered tropically on footpad for 28 days. Particulars: in vivo, 672 h. The series is classed as organism-based, Mesocricetus auratus.
The subject of series [22] is Leishmania tropica. Put plainly: Antileishmanial activity against Leishmania tropica MHOM/MA/1988/LEM1314 promastigotes infected in Syrian hamster assessed as reduction in parasite load in liver at 2.5 % administered once daily tropically on footpad for 3 weeks starting at week 7 post infection measured 1 week post last dose by qPCR analysis relative to control. The series is classed as functional, tissue-based. The essentials: as §3

Series [23] relates to Leishmania tropica. The experiment in a line: Antileishmanial activity against Leishmania tropica MHOM/MA/1988/LEM1314 promastigotes infected in Syrian hamster assessed as reduction in lesion thickness at 1 % administered once daily tropically on footpad for 3 weeks starting at week 7 post infection measured 1 week post last dose relative to control. The series is classed as functional. On the set-up: scale not given: the % may be the effect or the level left. The essentials:
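L. tropica stationary-phase promastigotes (3 × 10^7 in 50 μL PBS) injected into the left hind footpad. Treatment began at week 7 (+75% footpad thickness) and ran daily for 21 days, n = 10/group. Routes were 50 mg ointment on the lesion (cetyl alcohol/lanolin/petrolatum base), gavage in olive oil, or intralesional meglumine antimoniate 2 mg SbV/kg. Lesion thickness was measured weekly against base-only ointment; sacrifice was 1 week after the last dose.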

With `CC(C)=CCC[C@](C)(O)[C@@H]1CC=C(C)CC1` [LEVOMENOL], the Activity result in [1] was “Non-Toxic”; in series [2] it was “Non-Toxic”; in series [3], 180.2 mg; in [4], 83%; in series [6], 81.6 U/L; in series [7], 34.2 mg/dL. Moreover, the Activity was found to be 33.7 mg/dL in series [8]; 181.2 mg in series [9]; 193.1 mg in series [10]; 33.9 mg/dL in [11]; 0.21 mg/dL in series [14]; 3.2 g in [15]. Also, the Activity result in [16] is on record as “Non-Toxic”; in [17], “Non-Toxic”; in series [18], 14.7 U/L; in series [19], 12.9 U/L; in series [20], “Non-Toxic”; in [21], “Non-Toxic”. In [23], the Activity is 49%. Moreover, the result in series [5], in series [13] and in [22] was Active. This molecule also displayed an LOAEL in [12] of 2 mL/kg.
